# Source: ChEMBL document CHEMBL1255501, “Heteroresistance of Cryptococcus gattii to fluconazole” (2010)
# Experiments:
# [1] = tested on: Cryptococcus deuterogattii; assay: Antimicrobial activity against Cryptococcus gattii serotype B isolate NIH444 assessed as heteroresistant isolates at 16 ug/ml; type: functional, Cryptococcus bacillisporus
# Procedure, shortened: (§1)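 Population analysis: cells suspended in sterile saline at 1 × 10³ to 4 × 10³ CFU/ml and plated on plain YPD agar or YPD agar with various fluconazole concentrations. Plates incubated at 30°C for 72 h. The resistant subpopulation at each concentration is recorded as a percentage of the population.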
# [2] = tested on: Cryptococcus bacillisporus; assay: Antimicrobial activity against Cryptococcus gattii serotype C isolate NIH191 assessed as heteroresistant isolates at 32 ug/ml; type: functional
# Procedure, shortened: (§2)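 Population analysis: saline cell suspensions (1 × 103 to 4 × 10^3 CFU/ml) plated on plain YPD agar or YPD agar with various fluconazole concentrations; growth recorded after 72 h at 30°C; percentage of resistant subpopulation at each drug level calculated relative to drug-free plate growth.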
# [3] = tested on: Cryptococcus gattii species complex; assay: Antimicrobial activity against Cryptococcus gattii serotype C isolate NIH18 assessed as heteroresistant isolates at 32 ug/ml; type: functional, Cryptococcus bacillisporus, serotype B isolate  NIH18; procedure, shortened: as §2
# [4] = tested on: Cryptococcus gattii species complex; assay: Antimicrobial activity against Cryptococcus gattii serotype B isolate NIH367 assessed as heteroresistant isolates at 2 ug/ml; type: functional, Cryptococcus bacillisporus; procedure, shortened: as §1
# [5] = tested on: Cryptococcus gattii species complex; assay: Antimicrobial activity against Cryptococcus gattii serotype C isolate H0058-1-2023 assessed as concentration required for heteroresistance; type: functional, Cryptococcus bacillisporus
# [6] = tested on: Cryptococcus gattii species complex; assay: Antimicrobial activity against Cryptococcus gattii serotype B isolate B5765 assessed as concentration required for heteroresistance; type: functional, Cryptococcus bacillisporus
# Procedure, shortened: (§3)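 Fluconazole spot test: 10-fold serial dilutions of each single-colony-purified strain spotted on YPD agar alone and YPD agar with fluconazole at 4 to 128 μg/ml. The level of heteroresistance to fluconazole (LHF) is the lowest drug concentration at which minor resistant subpopulations emerge within the spot.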
# [7] = tested on: Cryptococcus gattii species complex; assay: Antimicrobial activity against Cryptococcus gattii serotype B isolate RB-9 assessed as concentration required for heteroresistance; type: functional, Cryptococcus bacillisporus
# [8] = tested on: Cryptococcus gattii species complex; assay: Antimicrobial activity against Cryptococcus gattii serotype B isolate RB-11 assessed as concentration required for heteroresistance; type: functional, Cryptococcus bacillisporus
# [9] = tested on: Cryptococcus bacillisporus; assay: Antimicrobial activity against Cryptococcus gattii serotype C isolate NIH191 assessed as concentration required for heteroresistance; type: functional
# [10] = tested on: Cryptococcus gattii species complex; assay: Antimicrobial activity against Cryptococcus gattii serotype B isolate RAM15 assessed as heteroresistant isolates at 32 ug/ml; type: functional, Cryptococcus bacillisporus; procedure, shortened: as §2
# [11] = tested on: Cryptococcus gattii species complex; assay: Antimicrobial activity against Cryptococcus gattii serotype C isolate NIH178 assessed as concentration required for heteroresistance; type: functional, Cryptococcus bacillisporus
# [12] = tested on: Cryptococcus gattii species complex; assay: Antimicrobial activity against Cryptococcus gattii serotype C isolate H0058-1-1941 assessed as heteroresistant isolates at 8 ug/ml; type: functional, Cryptococcus bacillisporus; procedure, shortened: as §2
# [13] = tested on: Cryptococcus gattii species complex; assay: Antimicrobial activity against Cryptococcus gattii serotype B isolate NIH744 assessed as concentration required for heteroresistance; type: functional, Cryptococcus bacillisporus; procedure, shortened: as §3
# [14] = tested on: Cryptococcus gattii species complex; assay: Antimicrobial activity against Cryptococcus gattii serotype B isolate RB-3 assessed as concentration required for heteroresistance; type: functional, Cryptococcus bacillisporus
# [15] = tested on: Cryptococcus gattii species complex; assay: Antimicrobial activity against Cryptococcus gattii serotype B isolate NIH190 assessed as heteroresistant isolates at 4 ug/ml; type: functional, Cryptococcus bacillisporus; procedure, shortened: as §1
# [16] = tested on: Cryptococcus gattii species complex; assay: Antimicrobial activity against Cryptococcus gattii serotype C isolate H0058-1-1941 assessed as heteroresistant isolates at 16 ug/ml; type: functional, Cryptococcus bacillisporus; procedure, shortened: as §2
# [17] = tested on: Cryptococcus gattii species complex; assay: Antimicrobial activity against Cryptococcus gattii serotype B isolate NIH367 assessed as heteroresistant isolates at 16 ug/ml; type: functional, Cryptococcus bacillisporus; procedure, shortened: as §1
# [18] = tested on: Cryptococcus gattii species complex; assay: Antimicrobial activity against Cryptococcus gattii serotype B isolate NIH198 assessed as heteroresistant isolates at 16 ug/ml; type: functional, Cryptococcus bacillisporus; procedure, shortened: as §1
# [19] = tested on: Cryptococcus gattii species complex; assay: Antimicrobial activity against Cryptococcus gattii serotype C isolate H0058-1-78 assessed as concentration required for heteroresistance; type: functional, Cryptococcus bacillisporus
# [20] = tested on: Cryptococcus gattii species complex; assay: Antimicrobial activity against Cryptococcus gattii serotype B isolate B5788 assessed as concentration required for heteroresistance; type: functional, Cryptococcus bacillisporus; procedure, shortened: as §3
# [21] = tested on: Cryptococcus gattii species complex; assay: Antimicrobial activity against Cryptococcus gattii serotype B isolate VPB572-058 assessed as heteroresistant isolates at 32 ug/ml; type: functional, Cryptococcus bacillisporus; procedure, shortened: as §2
# [22] = tested on: Cryptococcus gattii species complex; assay: Antimicrobial activity against Cryptococcus gattii serotype B isolate B5763 assessed as heteroresistant isolates at 8 ug/ml; type: functional, Cryptococcus bacillisporus; procedure, shortened: as §1
# [23] = tested on: Cryptococcus gattii species complex; assay: Antimicrobial activity against Cryptococcus gattii serotype B isolate NIH189 assessed as heteroresistant isolates at 2 ug/ml; type: functional, Cryptococcus bacillisporus; procedure, shortened: as §1
# [24] = tested on: Cryptococcus gattii species complex; assay: Antimicrobial activity against Cryptococcus gattii serotype B isolate NIH771 assessed as heteroresistant isolates at 4 ug/ml; type: functional, Cryptococcus bacillisporus; procedure, shortened: as §2
# [25] = tested on: Cryptococcus gattii species complex; assay: Antimicrobial activity against Cryptococcus gattii serotype B isolate RB-4 assessed as concentration required for heteroresistance; type: functional, Cryptococcus bacillisporus
# [26] = tested on: Cryptococcus gattii species complex; assay: Antimicrobial activity against Cryptococcus gattii serotype C isolate H0058-1-2023 assessed as heteroresistant isolates at 2 ug/ml; type: functional, Cryptococcus bacillisporus; procedure, shortened: as §2
# [27] = tested on: Cryptococcus gattii species complex; assay: Antimicrobial activity against Cryptococcus gattii serotype B isolate B3939 assessed as heteroresistant isolates at 4 ug/ml; type: functional, Cryptococcus bacillisporus; procedure, shortened: as §1
# [28] = tested on: Cryptococcus gattii species complex; assay: Antimicrobial activity against Cryptococcus gattii serotype B isolate RB-1 assessed as concentration required for heteroresistance; type: functional, Cryptococcus bacillisporus
# [29] = tested on: Cryptococcus deuterogattii; assay: Antimicrobial activity against Cryptococcus gattii serotype B isolate NIH444 assessed as concentration required for heteroresistance; type: functional, Cryptococcus bacillisporus; procedure, shortened: as §3
# [30] = tested on: Cryptococcus gattii species complex; assay: Antimicrobial activity against Cryptococcus gattii serotype B isolate RB-33 assessed as concentration required for heteroresistance; type: functional, Cryptococcus bacillisporus
# [31] = tested on: Cryptococcus gattii species complex; assay: Antimicrobial activity against Cryptococcus gattii serotype B isolate NIH535 assessed as heteroresistant isolates at 4 ug/ml; type: functional, Cryptococcus bacillisporus; procedure, shortened: as §1
# [32] = tested on: Cryptococcus gattii species complex; assay: Antimicrobial activity against Cryptococcus gattii serotype C isolate H0058-1-818 assessed as concentration required for heteroresistance; type: functional, Cryptococcus bacillisporus
# [33] = tested on: Cryptococcus gattii species complex; assay: Antimicrobial activity against Cryptococcus gattii serotype B isolate NIH286 assessed as heteroresistant isolates at 32 ug/ml; type: functional, Cryptococcus bacillisporus; procedure, shortened: as §1
# [34] = tested on: Cryptococcus deuterogattii; assay: Antimicrobial activity against Cryptococcus gattii serotype B isolate NIH444 assessed as heteroresistant isolates at 4 ug/ml; type: functional, Cryptococcus bacillisporus; procedure, shortened: as §1
# [35] = tested on: Cryptococcus gattii species complex; assay: Antimicrobial activity against Cryptococcus gattii serotype C isolate H0058-1-78 assessed as heteroresistant isolates at 8 ug/ml; type: functional, Cryptococcus bacillisporus; procedure, shortened: as §2
# [36] = tested on: Cryptococcus gattii species complex; assay: Antimicrobial activity against Cryptococcus gattii serotype B isolate RAM002 assessed as heteroresistant isolates at 4 ug/ml; type: functional, Cryptococcus bacillisporus; procedure, shortened: as §2
# [37] = tested on: Cryptococcus gattii species complex; assay: Antimicrobial activity against Cryptococcus gattii serotype B isolate NIH771 assessed as heteroresistant isolates at 2 ug/ml; type: functional, Cryptococcus bacillisporus; procedure, shortened: as §1
# [38] = tested on: Cryptococcus gattii species complex; assay: Antimicrobial activity against Cryptococcus gattii serotype B isolate NIH771 assessed as concentration required for heteroresistance; type: functional, Cryptococcus bacillisporus; procedure, shortened: as §3
# [39] = tested on: Cryptococcus gattii species complex; assay: Antimicrobial activity against Cryptococcus gattii serotype B isolate VPB571-058 assessed as concentration required for heteroresistance; type: functional, Cryptococcus bacillisporus
# [40] = tested on: Cryptococcus gattii species complex; assay: Antimicrobial activity against Cryptococcus gattii serotype B isolate NIH184 assessed as heteroresistant isolates at 4 ug/ml; type: functional, Cryptococcus bacillisporus; procedure, shortened: as §1
# [41] = tested on: Cryptococcus gattii species complex; assay: Antimicrobial activity against Cryptococcus gattii serotype C isolate NIH298 assessed as heteroresistant isolates at 4 ug/ml; type: functional, Cryptococcus bacillisporus
# Procedure, shortened: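 Cell suspensions of 1 × 10^3 to 4 × 10^3 CFU/ml were made in sterile saline and plated on plain YPD agar or YPD agar with various fluconazole concentrations. Plates were incubated at 30°C for 72 h, and the percentage of resistant subpopulation emerging was recorded.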
# [42] = tested on: Cryptococcus gattii species complex; assay: Antimicrobial activity against Cryptococcus gattii serotype B isolate NIH189 assessed as heteroresistant isolates at 16 ug/ml; type: functional, Cryptococcus bacillisporus; procedure, shortened: as §1
# [43] = tested on: Cryptococcus gattii species complex; assay: Antimicrobial activity against Cryptococcus gattii serotype B isolate NIH76 assessed as concentration required for heteroresistance; type: functional, Cryptococcus bacillisporus; procedure, shortened: as §3
# [44] = tested on: Cryptococcus gattii species complex; assay: Antimicrobial activity against Cryptococcus gattii serotype B isolate NIH184 assessed as heteroresistant isolates at 16 ug/ml; type: functional, Cryptococcus bacillisporus; procedure, shortened: as §1
smiles,measurement,setting,value
OC(Cn1cncn1)(Cn1cncn1)c1ccc(F)cc1F [FLUCONAZOLE],Activity,[1],100%
same,Activity,[2],20%
same,Activity,[3],0.44%
same,Activity,[4],100%
same,Activity,[5],32 µg/mL
same,Activity,[6],16 µg/mL
same,Activity,[7],32 µg/mL
same,Activity,[8],32 µg/mL
same,Activity,[9],32 µg/mL
same,Activity,[10],10%
same,Activity,[11],32 µg/mL
same,Activity,[12],100%
same,Activity,[13],32 µg/mL
same,Activity,[14],8 µg/mL
same,Activity,[15],100%
same,Activity,[16],100%
same,Activity,[17],9%
same,Activity,[18],1.9%
same,Activity,[19],32 µg/mL
same,Activity,[20],8 µg/mL
same,Activity,[21],1.6%
same,Activity,[22],0.03%
same,Activity,[23],100%
same,Activity,[24],100%
same,Activity,[25],32 µg/mL
same,Activity,[26],100%
same,Activity,[27],100%
same,Activity,[28],32 µg/mL
same,Activity,[29],32 µg/mL
same,Activity,[30],32 µg/mL
same,Activity,[31],0.1%
same,Activity,[32],32 µg/mL
same,Activity,[33],0.06%
same,Activity,[34],100%
same,Activity,[35],100%
same,Activity,[36],100%
same,Activity,[37],100%
same,Activity,[38],32 µg/mL
same,Activity,[39],32 µg/mL
same,Activity,[40],100%
same,Activity,[41],100%
same,Activity,[42],0.7%
same,Activity,[43],32 µg/mL
same,Activity,[44],35%
